Test results: ChEMBL document CHEMBL3822410, “Novel substituted isoxazole FXR agonists with cyclopropyl, hydroxycyclobutyl and hydroxyazetidinyl linkers: Understanding and improving key determinants of pharmacological properties” (Bioorg Med Chem Lett, 2016)
pEC50: −log10 of the molar value. Values after ≈ are worked out from the molar mass of the structure shown. Active and inactive are the calls of the source. The rule behind the calls is not given here.

What was measured:
[1] = target: T1, Bile acid receptor (Homo sapiens, UniProt Q96RI1); assay: Agonist activity at GST-tagged FXR LBD (187 to 472 residues) (unknown origin) assessed as FXR interaction with b-CPSSHSSLTERHKILHRLLQEGSPS-COOH by FRET assay
T1 sequence (Q96RI1 whole entry): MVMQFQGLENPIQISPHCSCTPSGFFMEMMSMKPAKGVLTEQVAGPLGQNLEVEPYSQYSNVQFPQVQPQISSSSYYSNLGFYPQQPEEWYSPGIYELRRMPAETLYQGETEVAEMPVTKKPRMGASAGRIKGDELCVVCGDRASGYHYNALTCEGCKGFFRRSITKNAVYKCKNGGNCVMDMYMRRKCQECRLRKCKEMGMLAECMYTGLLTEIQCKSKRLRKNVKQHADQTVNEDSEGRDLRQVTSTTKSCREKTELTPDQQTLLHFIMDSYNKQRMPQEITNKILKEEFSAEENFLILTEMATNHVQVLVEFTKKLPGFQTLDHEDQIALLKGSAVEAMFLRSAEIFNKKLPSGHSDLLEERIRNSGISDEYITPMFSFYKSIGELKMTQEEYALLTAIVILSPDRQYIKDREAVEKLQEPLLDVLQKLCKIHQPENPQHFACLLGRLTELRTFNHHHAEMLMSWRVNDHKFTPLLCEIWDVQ

[2] = target: T2, Bile acid receptor (Homo sapiens) (UniProt Q96RI1); assay: Agonist activity at GST-tagged FXR LBD (187 to 472 residues) (unknown origin) assessed as FXR interaction with b-CPSSHSSLTERHKILHRLLQEGSPS-COOH by FRET assay relative to GW4064
T2 sequence (whole entry): T1 sequence (Q96RI1 whole entry)

[3] = target: T1, Bile acid receptor; assay: Agonist activity at C-terminal Gal4-tagged human FXR (187 to 472 residues) expressed in HEK-293 cells co-expressing pFRluc by mammalian one hybrid assay; format: cell-based, HEK293
Summary of the method: (§1)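 Transient transfection of HEK293 cells with Gal4 DBD–human FXR LBD (187–472) chimera under CMV promoter plus pFRluc Gal4-driven firefly luciferase reporter. Cells treated with serial compound dilutions. EC50 from at least three experiments; efficacy is extrapolated maximum signal of the dose-response, GW4064 set to 100%.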

[4] = target: T2, Bile acid receptor (Homo sapiens); assay: Agonist activity at C-terminal Gal4-tagged human FXR (187 to 472 residues) expressed in HEK-293 cells co-expressing pFRluc by mammalian one hybrid assay relative to GW4064; format: cell-based; conditions: HEK293; summary of the method: as §1
[5] = system: Mus musculus; assay: Reduction in total cholesterol level in high fat diet enriched with cholesterol fed C57BL/6J mouse plasma at 10 mg/kg, po through gavage for 10 days measured after 4 hrs of final dosage relative to vehicle treated-control; format: functional, organism-based
Summary of the method: (§2)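 C57BL/6J mice pre-fed and kept on high fat diet (60% kcal fat) with 1% (w/w) cholesterol; 10 mg/kg by oral gavage for 10 days. Plasma total cholesterol and triglycerides taken at sacrifice 4 h after final dose, expressed as % change versus vehicle group.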

[6] = Oral bioavailability in C57BL/6J mouse at 5 mg/kg; format: ADME, organism-based; conditions: in vivo
Summary of the method: (§3)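 Mice dosed 5 mg/kg orally and 1 mg/kg intravenously; bioavailability from both arms, all other parameters (AUC, Cmax, T1/2, Cl/F, Vd/F) calculated from the oral arm.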

[7] = Half life in C57BL/6J mouse at 5 mg/kg, po and 1 mg/kg, iv; format: ADME, organism-based; conditions: in vivo; summary of the method: as §3
[8] = Apparent oral clearance in C57BL/6J mouse at 5 mg/kg; format: ADME, organism-based; conditions: in vivo; summary of the method: as §3
[9] = Apparent oral volume of distribution in C57BL/6J mouse at 5 mg/kg; format: ADME, organism-based; conditions: in vivo; summary of the method: as §3
[10] = AUC in C57BL/6J mouse at 5 mg/kg, po and 1 mg/kg, iv; format: ADME, organism-based; conditions: in vivo; summary of the method: as §3
[11] = Permeability of the compound assessed as compound influx measured after 16 hrs by PAMPA assay; format: ADME
Summary of the method: (§4)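 PAMPA, 16 h at rt. Flux = [C_acceptor/(C_donor + C_acceptor)] × 100 × 2. Membrane enrichment = C_membrane × 2/(C_acceptor + C_donor), membrane phase extracted into a volume equal to the acceptor or donor compartment.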

[12] = Permeability of the compound assessed as compound enrichment in membrane compartment measured after 16 hrs by PAMPA assay relative to control; format: ADME; summary of the method: as §4
[13] = Cmax in C57BL/6J mouse at 5 mg/kg, po and 1 mg/kg, iv; format: ADME, organism-based; conditions: in vivo; summary of the method: as §3
[14] = system: Mus musculus; assay: Reduction in total triglyceride level in high fat diet enriched with cholesterol fed C57BL/6J mouse plasma at 10 mg/kg, po through gavage for 10 days measured after 4 hrs of final dosage relative to vehicle treated-control; format: functional, organism-based; summary of the method: as §2
[15] = Aqueous solubility of the compound; format: physicochemical; conditions: buffer

SMILES	pEC50 [1]	Efficacy [2] [%]	pEC50 [3]	Efficacy [4] [%]	Activity [5]	bioavailability [6] [%]	half-life [7] [min]	CL/F [8] [mL/min/kg]	Vd/F [9] [L/kg]	AUC [10] [ng·h/mL]	permeability [11] [%]	fold change (FC) [12]	Cmax [13] [ng/mL]	Activity [14]	solubility [15] [µM]
Cn1nc(C(=O)O)c2ccc([C@H]3C[C@](O)(c4ccc(OCc5c(-c6c(Cl)cccc6Cl)noc5C5CC5)cc4Cl)C3)cc21	7.72	99	7.30	82											
O=C(O)c1cccc([C@H]2C[C@](O)(c3ccc(OCc4c(-c5c(Cl)cccc5Cl)noc4C4CC4)cc3Cl)C2)c1	7.54	100	7.60	79	Active	49	36	4.7	0.3	8600	24	27	9800	Active	
O=C(O)c1ccc([C@H]2C[C@@H]2c2ccc(OCc3c(-c4c(Cl)cccc4Cl)noc3C3CC3)cc2Cl)cc1 [PX-102]	5.96	100	6.73	71											
O=C(O)c1cccc([C@H]2C[C@](OCCO)(c3ccc(OCc4c(-c5c(Cl)cccc5Cl)noc4C4CC4)cc3Cl)C2)c1	6.43	97	6.42	68											
O=C(O)c1cccc(C2CC2c2ccc(OCc3c(-c4c(Cl)cccc4Cl)noc3C3CC3)cc2Cl)c1 (racemic)	7.49	102	7.47	87		53	60	55	4.7	800	17	33	1060		20 (≈ 11.1 µg/mL)
O=C(O)c1cccc([C@H]2C[C@H](c3ccc(OCc4c(-c5c(Cl)cccc5Cl)noc4C4CC4)cc3Cl)C2)c1	7.62	100	7.82	89							0	319			
O=C(O)c1ccc([C@H]2C[C@](O)(c3ccc(OCc4c(-c5c(Cl)cccc5Cl)noc4C4CC4)cc3Cl)C2)cc1	7.62	105	7.20	71		41	66	190	3.9	180	21	9	96		192 (≈ 112 µg/mL)
O=C(O)CNC(=O)c1ccc(C2CC2c2ccc(OCc3c(-c4c(Cl)cccc4Cl)noc3C3CC3)cc2Cl)cc1 (racemic)	6.82	100	6.68	58											
O=C(O)c1cncc(C2CC2c2ccc(OCc3c(-c4c(Cl)cccc4Cl)noc3C3CC3)cc2Cl)c1 (stereo not given)	8.00	103	7.85	73											165 (≈ 91.7 µg/mL)
O=C(O)c1cccc([C@H]2C[C@@H](c3ccc(OCc4c(-c5c(Cl)cccc5Cl)noc4C4CC4)cc3Cl)C2)c1	7.11	99	7.04	88											
O=C(O)c1ccc([C@@H]2C[C@H]2c2ccc(OCc3c(-c4c(Cl)cccc4Cl)noc3C3CC3)cc2Cl)cc1	7.10	99	7.33	89											
O=C(O)c1cccc(N2CC(O)(c3ccc(OCc4c(-c5c(Cl)cccc5Cl)noc4C4CC4)cc3Cl)C2)c1	7.27	97		94							27	40			
O=C(O)c1cccc([C@@H]2C[C@H]2c2ccc(OCc3c(-c4c(Cl)cccc4Cl)noc3C3CC3)cc2Cl)c1	7.74	100	7.54	98	inactive									inactive	
O=C(O)c1ccc(C2CC2c2ccc(OCc3c(-c4c(Cl)cccc4Cl)noc3C3CC3)cc2Cl)cc1 (racemic)	6.88	100	7.12	85	Active	44	30	85	3.6	430	14	30	280	Active	
CS(=O)(=O)NC(=O)c1ccc(C2CC2c2ccc(OCc3c(-c4c(Cl)cccc4Cl)noc3C3CC3)cc2Cl)cc1 (racemic)	7.05	100	7.36	88											
O=C(O)c1ccc(C2CC2c2ccc(OCc3c(-c4c(Cl)cccc4Cl)noc3C3CC3)cc2Cl)cn1 (stereo not given)	7.18	101	7.24	68											
Clc1cc(OCc2c(-c3c(Cl)cccc3Cl)noc2C2CC2)ccc1C1CC1c1ccc(-c2nnn[nH]2)nc1 (stereo not given)	6.88	101	6.95	79											
CCO[C@]1(c2ccc(OCc3c(-c4c(Cl)cccc4Cl)noc3C3CC3)cc2Cl)C[C@H](c2cccc(C(=O)O)c2)C1	6.56	94	6.66	89											
CC(C)n1nc(C(=O)O)cc1C1CC1c1ccc(OCc2c(-c3c(Cl)cccc3Cl)noc2C2CC2)cc1Cl (racemic)	8.15	102	8.22	81	Active	11	48	83	5.5	110	29	22	160	Active	158 (≈ 92.7 µg/mL)
CS(=O)(=O)NC(=O)c1ccc([C@@H]2C[C@H]2c2ccc(OCc3c(-c4c(Cl)cccc4Cl)noc3C3CC3)cc2Cl)cc1	7.32	94	7.36	81											
Cn1nc(C(=O)O)c2ccc(C3CC3c3ccc(OCc4c(-c5c(Cl)cccc5Cl)noc4C4CC4)cc3Cl)cc21 (racemic)	7.89	104	7.85	84											
CC(C)n1nc(C(=O)O)cc1[C@@H]1C[C@H]1c1ccc(OCc2c(-c3c(Cl)cccc3Cl)noc2C2CC2)cc1Cl	8.40	101	8.40	79											
CO[C@]1(c2ccc(OCc3c(-c4c(Cl)cccc4Cl)noc3C3CC3)cc2Cl)C[C@H](c2cccc(C(=O)O)c2)C1	7.10	93	6.99	75											
O=C(O)c1cccc([C@H]2C[C@@H]2c2ccc(OCc3c(-c4c(Cl)cccc4Cl)noc3C3CC3)cc2Cl)c1	6.66	101	7.05	88											
O=C(NCCS(=O)(=O)O)c1ccc(C2CC2c2ccc(OCc3c(-c4c(Cl)cccc4Cl)noc3C3CC3)cc2Cl)cc1 (racemic)	7.12	98	5.86	34											
